Assay outcomes from PubChem BioAssay.
Sampled rows, rich in hits. Any-hit rate of the full collection: about 1.5%.
LANA-H2B inh = blockers of LANA interaction with H2A/H2B – biochemical, FP readout, HTS, primary screen. cell-free LANA-H2A/H2B peptide, fluorescence polarization. inhibition, % (test concentration not listed). actives 0.6% (n = 320,000). AID 2629, 2010; in the data active = inhibition mostly above about 10%, no sharp cut-off; inactive = mostly below about 6.7%
Bfl-1 A1 inh = caspase 3/7 activation in MEF A1-2A-BIM cells, primary screen, A1 inhibitor project, cell-based, luminescence, HTS; Caspase-Glo 3/7 luminescence, 3 h; percent of clofoctol response, vehicle zero; caspase activation, % (no concentration beside the values); actives 0.066% (n = 330,000); AID 2462, 2010;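 active = over half of replicate activation scores above 10%, or exactly half above 10 with the replicate mean above 10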
ZTA counter = ZTA (EBV) inhibition in EBNA-1 counter-screen; inhibition, % at 11 µM; actives 0.15% (n = 320,000); P03206; ZTA-DNA binding, fluorescence polarization; in the data active = inhibition above about 33%
HNF4A DNA FP = change in binding of human HNF4A to DNA, primary screen, biochemical, fluorescence polarization, FITC-DNA | Hepatocyte nuclear factor 4-alpha (Homo sapiens), P41235 | 1 h | activity change, % at 10 µM | actives 0.3% (n = 360,000) | AID 1224865, 2016; in the data active = activity change above about 30%, passing the limit was not always enough
EBNA-1 inhibitor = EBNA-1 DNA-binding inhibitors, primary screen, biochemical, fluorescence polarization | inhibition, % at 14.8 µM | actives 0.34% (n = 300,000); in the data active = inhibition above about 28%
CSN deneddyl inh = inhibitors of CSN-mediated cullin deneddylation, primary screen, biochemical, fluorescence polarization, uHTS; COP9 signalosome complex subunit 5 (Homo sapiens), Q92905; Purified CSN, SCF-Nedd8-OG deneddylation; inhibition, % at 12.5 µM; actives 0.38% (n = 360,000); AID 651999, 2013;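 active = pattern-corrected inhibition above about 35%, with an unprinted fluorescence ratio check between 0.5 and 1.5, limit read from the data, passing the limit was not always enough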;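 also: 0% = enzyme with substrate and 100% = substrate without enzyme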
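Detection – fluorescence polarization · System – HEK293T-derived human Csn5 enzyme · Controls – substrate-only high control, full reaction low control · Timing – 90 min, room temperature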
Numbers without * were called inactive.

`N=c1c(S(=O)(=O)c2ccc(Br)cc2)cc2c(=O)n3ccccc3nc2n1Cc1ccco1` gave LANA-H2B inh 2, Bfl-1 A1 inh -1, ZTA counter 7, HNF4A DNA FP -35, EBNA-1 inhibitor 14 and CSN deneddyl inh 28.
For COc1ccc(Br)cc1C(=O)Nc1cccc(-c2nnc(-c3ccco3)o2)c1 the results were LANA-H2B inh -2, Bfl-1 A1 inh -1, ZTA counter 7, HNF4A DNA FP 49*, EBNA-1 inhibitor -3 and CSN deneddyl inh 115*.
Screening O=C(O)c1cccc(N/N=C/c2sc(N3CCOCC3)nc2-c2ccccc2)c1 returned Bfl-1 A1 inh -1, ZTA counter -2, HNF4A DNA FP -1, EBNA-1 inhibitor 4 and CSN deneddyl inh -6.
For O=C1/C(=C/C=C/c2ccccc2)Oc2c1ccc(O)c2CN1CCN(CCO)CC1 the results were LANA-H2B inh -6, Bfl-1 A1 inh 1, ZTA counter -8, HNF4A DNA FP 26, EBNA-1 inhibitor 4 and CSN deneddyl inh 37.
Cc1oc2c(C)c3oc(=O)c(CCC(=O)NCCN4CCOCC4)c(C)c3cc2c1C was read as LANA-H2B inh 14*, Bfl-1 A1 inh 0, ZTA counter -10, HNF4A DNA FP 1, EBNA-1 inhibitor 9 and CSN deneddyl inh 1.
O=C(CSc1nc2c([nH]c3ccccc32)c(=O)n1-c1cccc(Cl)c1)N1CCOCC1 was read as LANA-H2B inh 0, Bfl-1 A1 inh 0, ZTA counter 10, HNF4A DNA FP -7, EBNA-1 inhibitor 37* and CSN deneddyl inh 80*.
For Cc1cc(NS(=O)(=O)c2ccc(Nc3nc(-c4ccc(C)c(C)c4)cs3)cc2)no1 the results were LANA-H2B inh 1, Bfl-1 A1 inh 0, ZTA counter 12, HNF4A DNA FP 3, EBNA-1 inhibitor 14 and CSN deneddyl inh 3.
NC(=O)C1CCCN(C(=O)CN2C(=O)NC(c3ccccc3)(c3ccccc3)C2=O)C1 (stereo not drawn) was read as HNF4A DNA FP 6 and CSN deneddyl inh 0.
`O=C(Nc1ncc2c(n1)CC(c1ccco1)CC2=O)c1ccccc1` (stereo not drawn) gave LANA-H2B inh 44*, Bfl-1 A1 inh 0, ZTA counter -14, HNF4A DNA FP -4, EBNA-1 inhibitor -20 and CSN deneddyl inh -5.
Cc1ccc(OC/C(=N\O)C(C)(C)C)c([N+](=O)[O-])c1 was read as LANA-H2B inh -2, Bfl-1 A1 inh -1, ZTA counter -8, HNF4A DNA FP 1, EBNA-1 inhibitor -8 and CSN deneddyl inh -3.
`Cc1ccc(S(=O)(=O)N2CCOCC2)cc1C(=O)OCC(=O)NC1CC1` gave LANA-H2B inh 15, Bfl-1 A1 inh 0, ZTA counter -2, HNF4A DNA FP 1 and CSN deneddyl inh 60*.
Screening COc1ccccc1CCCNC(=O)C1CCC(=O)N(Cc2ccccc2F)C1 (stereo not drawn) returned LANA-H2B inh -1, Bfl-1 A1 inh 8.6*, ZTA counter -8, HNF4A DNA FP 2, EBNA-1 inhibitor -10 and CSN deneddyl inh 0.
CCCN(CC(=O)Nc1ccccc1OC)C(=O)c1cc(-c2ccccc2)nn1-c1ccccc1 was read as LANA-H2B inh 49*, Bfl-1 A1 inh -1, ZTA counter -4, HNF4A DNA FP 4 and CSN deneddyl inh 3.
O=C1NC[C@H](CC2CCCCC2)N(CCC23CC4CC(CC(C4)C2)C3)C1=O was read as HNF4A DNA FP 6 and CSN deneddyl inh 66*.
`Cc1ccc(/C=C2\C(=N)N3N=C(CC(=O)N4CCOCC4)SC3=NC2=O)o1` gave LANA-H2B inh 18*, Bfl-1 A1 inh 0, ZTA counter 19, HNF4A DNA FP -3, EBNA-1 inhibitor 8 and CSN deneddyl inh 9.
S=c1[nH]nc(C2CCCCC2)n1/N=C/c1ccc(Br)s1 was read as LANA-H2B inh -1, Bfl-1 A1 inh -1, ZTA counter 3, HNF4A DNA FP 35*, EBNA-1 inhibitor -3 and CSN deneddyl inh 5.
Screening Cc1cc(NS(=O)(=O)c2ccc(Nc3nc(-c4sc(N)nc4C)cs3)cc2)no1 returned LANA-H2B inh 1, Bfl-1 A1 inh -2, ZTA counter 27, HNF4A DNA FP 3, EBNA-1 inhibitor 4 and CSN deneddyl inh 73*.
Cc1cc2c(cc1C)-n1nnnc1C(N1CCN(CC(=O)NC(C)C)CC1)C(=O)N2 (stereo not drawn) was read as HNF4A DNA FP -2 and CSN deneddyl inh 1.
O=C(NC(O)C(=O)c1cccs1)c1cccnc1 (stereo not drawn) was read as LANA-H2B inh -2, Bfl-1 A1 inh 0, ZTA counter -17, HNF4A DNA FP -1, EBNA-1 inhibitor -5 and CSN deneddyl inh -1.
Screening CC(C)CCc1noc(CN2CCN(CC(=O)NC(C)C)CC2)n1 returned LANA-H2B inh -2, Bfl-1 A1 inh 1, ZTA counter -23, HNF4A DNA FP 0, EBNA-1 inhibitor -6 and CSN deneddyl inh 3.
`O=C(C(=O)N1CCC(Cc2ccccc2)CC1)c1cccc(Br)c1` gave HNF4A DNA FP -4 and CSN deneddyl inh 1.
For CCOC(=O)c1cc2c(=Cc3ccc(N(C)C)cc3)c3ccccc3n2[n+]1C the results were HNF4A DNA FP 57* and CSN deneddyl inh 19.
`Cc1cccc(C)c1NC(=O)CNC(=O)C(C)N(C)CC(=O)Nc1ccc(F)cc1` (stereo not drawn) gave HNF4A DNA FP -1 and CSN deneddyl inh 0.
For CSc1nc2ccc3nc(NC(=O)c4ccc(Cl)s4)sc3c2s1 the results were LANA-H2B inh 1, Bfl-1 A1 inh 0, ZTA counter -3, HNF4A DNA FP -1, EBNA-1 inhibitor 9 and CSN deneddyl inh -4.
C[C@@]12CC(=O)NC1N(C(=O)c1ccccc1)C(c1ccccc1OC(=O)c1ccccc1)C2 (stereo partly drawn) was read as LANA-H2B inh -1, Bfl-1 A1 inh -1, ZTA counter 15, HNF4A DNA FP 36*, EBNA-1 inhibitor 2 and CSN deneddyl inh 0.
`O=C(Nc1ccc(Cl)c(Cl)c1)Nc1cc(C(=O)NC2CC2)ccc1Cl` gave LANA-H2B inh 17*, Bfl-1 A1 inh 0, ZTA counter -6 and EBNA-1 inhibitor -1.
Screening O=C(COC(=O)C1CC2CCCC(C1)C2=O)NNC(=O)c1ccccc1F (stereo not drawn) returned LANA-H2B inh 34*, Bfl-1 A1 inh 0, ZTA counter -14, HNF4A DNA FP 2, EBNA-1 inhibitor -19 and CSN deneddyl inh -1.
